Source: PubChem (The Scripps Research Institute Molecular Screening Center)
SIAE inh: inhibitors of human sialic acid acetylesterase SIAE. Q9HAT2. SIAE FP-Rh probe binding, fluorescence polarization. inhibition, % at 9.66 µM. 0.69% of 370,000 active;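 active means inhibition above a cutoff: mean of compounds within the control limits plus 3 SD of those, cut at about 17% in these data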;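 further: 0% = plate median of compound wells and 100% = probe without SIAE protein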
Target sequence (Q9HAT2 whole entry, looked up): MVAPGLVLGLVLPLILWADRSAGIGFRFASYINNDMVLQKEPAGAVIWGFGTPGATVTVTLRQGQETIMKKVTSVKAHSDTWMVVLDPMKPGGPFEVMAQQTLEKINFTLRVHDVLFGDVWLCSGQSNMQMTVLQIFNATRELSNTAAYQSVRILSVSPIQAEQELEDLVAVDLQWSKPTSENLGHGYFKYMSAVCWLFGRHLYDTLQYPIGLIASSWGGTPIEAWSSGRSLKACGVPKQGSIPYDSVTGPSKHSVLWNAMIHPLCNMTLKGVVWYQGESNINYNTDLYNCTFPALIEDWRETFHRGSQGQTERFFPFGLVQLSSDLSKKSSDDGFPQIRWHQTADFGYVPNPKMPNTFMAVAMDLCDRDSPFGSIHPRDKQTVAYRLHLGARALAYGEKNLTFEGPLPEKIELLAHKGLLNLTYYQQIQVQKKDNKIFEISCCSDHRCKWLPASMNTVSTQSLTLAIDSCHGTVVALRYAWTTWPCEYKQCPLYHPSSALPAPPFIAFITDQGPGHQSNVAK
TCR CD3 inh: human TCR-CD3 binding inhibition; inhibition, % at 9.4 µM; 0.37% of 360,000 active; TAMRA-labeled TCR probe fluorescence, biochemical; in the data active means inhibition above about 19%;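 further: recombinant mutant TCR 2C K166C tagged with TAMRA read by polarization; 0% = receptor in buffer alone and 100% = receptor with positive control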
ABHD4 inh: inhibitors of mouse ABHD4; Q8VD66; purified mABHD4, FP-Rh probe fluorescence polarization; inhibition, % at 8.92 µM; 0.54% of 370,000 active;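 active means inhibition exceeding the mean over every tested compound plus 3 SD, cut at about 30% in these data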;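 further: 0% = plate median of compound wells and 100% = S159A mutant with DMSO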
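assay system = mABHD4 protein | compound dosing = single nominal dose of 8.92 µM, 0.89% DMSO final | read-out basis = percent inhibition of probe binding, normalized to plate controls | schedule = Enzyme–compound pre-incubation 45 min, then probe 60 min, both 25 °C | detection = fluorescence polarization, excitation 525 nm, emission 598 nm, BODIPY TMR filters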
HTRA1 inhibitor: HTRA1 (human) protease inhibition | Q92743 | recombinant HTRA1, FP-rhodamine activity-based probe, fluorescence polarization | inhibition, % at 5.96 µM | 0.5% of 340,000 active | AID 504803; in the data active means inhibition above about 36%;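 further: 0% = enzyme with DMSO and 100% = wells lacking enzyme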
rCAG binder: r(CAG) repeat RNA binding; TO-PRO-1 dye displacement fluorescence; inhibition, % at 3 µM; 1.3% of 370,000 active;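 active means inhibition above the plate cutoff, the mean of all test compounds on that plate plus 3 SD, cut at about 35% in these data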;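 further: 0% = DMSO alone and 100% = 100 µM mitoxantrone as full dye displacement; higher means more dye released from RNA so lower well fluorescence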
SIAE inh conf: confirmation of human SIAE inhibitors; shares compounds with SIAE inh; 13% of 2,300 active; AID 1117263; SIAE FP-Rh activity-based probe, fluorescence polarization; inhibition, % at 9.66 µM;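 active means mean inhibition of the replicates above the hit cutoff set in the primary screen, cut at about 17% in these data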;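 further: 0% = SIAE with DMSO and probe and 100% = probe without SIAE; inhibitors lower polarization as more probe stays unbound to SIAE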
* marks the source's active call; other numbers are inactive results; . = not tested or not shown. An excerpt weighted towards active compounds, which were near 2.5% of everything screened.

SMILES	SIAE inh	TCR CD3 inh	ABHD4 inh	HTRA1 inhibitor	rCAG binder	SIAE inh conf
OCC(C#CCN1CCCCC1)NCc1ccccc1 (centres undefined)	1.2	-1.4	-3.0	2.2	-1.7	.
CC1(C)C/C(=N\NC(=S)Nc2ccccc2F)c2cc(O)ccc2O1	36.7*	1.1	20.6	16.4	18.0	37.9*
O=C(Cc1cc(=O)oc2cc(O)ccc12)N[C@@H](Cc1c[nH]c2ccccc12)C(=O)O	6.5	1.0	4.1	0.1	5.2	.
COc1cc(NC(=O)CN2c3cccc4cccc(c34)S2(=O)=O)cc(OC)c1OC	29.3*	5.4	9.8	-2.5	6.0	-4.9
COc1ccccc1NC(=O)Cc1csc(NC(=O)c2ccccc2)n1	-1.3	2.8	0.9	-19.3	1.7	.
Cc1cc(C)c(NC(=O)C2=COCCO2)c(C)c1	17.1*	-0.7	0.6	2.3	-0.6	3.6
COc1ccc(C(CC(=O)O)NC(=O)COc2ccccc2OC)cc1OC (centres undefined)	1.8	4.4	2.8	4.2	-2.0	.
Cc1nc2c3ccccc3nc(NNC(=O)CCC(=O)N3CCCC(C)C3)n2n1 (centres undefined)	19.1*	10.4	5.0	4.8	-4.4	1.4
Cc1cccc(NC(=O)c2cccc(NS(=O)(=O)c3ccc(Cl)cc3)c2)c1	.	.	.	-65.7	.	.
O=C(Nc1ccc(N2CCOCC2)nc1)c1cccs1	2.4	8.7	-0.3	1.4	-4.4	.
Cc1cc(Br)cn2c(Cc3ccccc3)c(-c3ccc(Cl)cc3)nc12	2.9	1.2	-9.9	.	10.5	.
COc1cc2cc(C(=O)N/N=C/c3ccccc3Cl)[nH]c2cc1OC	26.7*	2.4	15.7	10.0	1.8	4.7
CN(C)CCNc1oc(COc2ccc(Cl)cc2Cl)nc1C#N	6.2	-1.5	11.9	0.3	-8.8	.
C=CCn1c(SCC(C)=O)nc2sc3c(c2c1=O)CCC3	3.4	1.9	-9.1	2.2	-5.1	.
CC1CCc2onc(C(=O)NCc3ccco3)c2C1 (centres undefined)	21.4*	6.9	3.1	4.6	-3.4	3.4
CCc1c(C)c2ccc(OCC(N)=O)cc2oc1=O	24.4*	-1.2	-2.0	4.1	-0.9	2.1
Cc1cccc2cc3c(N)c(C(=O)Nc4ccc(N5CCOCC5)cc4)sc3nc12	4.6	1.8	8.4	11.0	4.7	.
COc1ccc(C2CC(c3ccccc3)=NN2c2ccc(/C=N/NC(=O)c3ccncc3)cc2)cc1 (centres undefined)	17.2*	0.6	11.4	3.7	4.4	7.1
COc1cccc(-c2cc(C(=O)Nc3cccc(O)c3)no2)c1	-20.9	2.2	-24.7	-50.4	8.3	.
O=C(/C=C/c1ccccc1)C1C(=O)c2ccccc2C1=O	0.4	3.5	-4.5	0.4	8.1	.
Cc1cccc(C)c1NC(=O)c1cc(S(=O)(=O)N2CCOCC2)cn1C	18.5*	1.2	-5.2	0.3	2.1	-0.6
Cc1cc2nc(-c3ccccc3Br)n(/C=C(\c3ccccc3)n3c(=O)[nH]c4ccccc43)c2cc1C	-0.9	3.8	3.0	.	7.1	.
Cc1ccccc1/C=N/Nc1nc2ccccc2[nH]1	1.3	-4.5	15.9	1.6	2.6	.
CCOC(=O)N1CCN(S(=O)(=O)c2ccc(C)c(C(=O)NC3CCCCC3)c2)CC1	19.4*	4.2	4.5	10.3	-1.5	-5.6
Cc1ccc(/C=C(/C#N)c2nc(CCN3C(=O)c4ccccc4C3=O)cs2)cc1	-9.6	0.9	-10.2	5.3	2.8	.
SMILES	SIAE inh	TCR CD3 inh	ABHD4 inh	HTRA1 inhibitor	rCAG binder	SIAE inh conf
CC(=O)NNC(=O)C(O)(c1ccccc1)c1ccccc1	1.3	3.4	-2.8	1.1	-2.8	.
CC1=CCC(C(=O)O)C(C(=O)NC2CCCCC2)C1 (centres undefined)	22.0*	3.2	3.5	8.2	1.4	2.1
Cc1cc(C)nc(NS(=O)(=O)c2ccc(NC(=O)c3cccc(N4C(=O)CCC4=O)c3)cc2)n1	-7.6	1.4	0.2	-2.5	3.6	.
O=C1c2ccccc2C(=O)c2cc(N3CCCCC3)ccc21	21.5*	-30.9	-19.0	0.8	3.4	42.2*
O=C(Cc1cccs1)NCCN1CCOCC1	22.3*	2.4	-2.9	3.5	2.3	1.1
CCc1cc(/C(Cc2ccccn2)=N\O)c(O)cc1O	19.4*	-8.9	2.8	11.3	-2.9	21.8*
CC(C)CCCC(C)CCOC(=O)CN1CCCC1 (centres undefined)	18.2*	5.3	1.5	2.7	-5.0	-1.4
NCCCn1c(C(=O)c2cc(Cl)c(N)c(Cl)c2)c2ccc([N+](=O)[O-])cc2[n+]1[O-]	9.5	-5.8	11.7	17.9	27.0	.
COc1ccc(C(C)(C)C)cc1NC(=O)Nc1ccc2c(c1)OCO2	21.4*	5.7	-3.8	3.9	5.7	6.1
O=C(c1ccncc1)N1CCN(S(=O)(=O)c2ccccc2Br)CC1	17.6*	0.0	1.6	3.8	4.0	0.7
CCN(CC)C(=O)N1c2ccccc2Sc2ccccc21	18.4*	2.2	6.8	-1.9	-7.3	10.6
Cc1ccc(N(Cc2ccc(C(=O)Nc3c(C)n(C)n(-c4ccccc4)c3=O)cc2)S(C)(=O)=O)cc1C	4.5	-5.5	-2.8	1.3	-8.2	.
Cc1cccn2c(=O)c3cc(C(=O)NCc4ccco4)c(=N)n(C4CCCC4)c3nc12	0.3	0.3	7.5	-2.3	7.1	.
O=C1c2cccnc2-c2ncccc21	0.5	3.2	0.2	1.0	0.9	.
COc1ccc(Br)cc1CNC(=O)Nc1cccs1	18.8*	2.3	-0.7	-9.3	4.2	3.3
CC(C)NC(=O)Cn1c(SCC(=O)N2CCCc3ccccc32)nc2ccccc21	18.0*	5.0	4.5	-2.6	-6.8	0.2
CCCCN(C(=O)c1cccc(-n2cccc2)c1)c1c(N)n(CCC)c(=O)[nH]c1=O	0.6	8.5	3.0	-6.4	9.2	.
NS(=O)(=O)c1ccc(CCNC(=O)CSc2cccs2)cc1	-2.1	-8.5	4.9	2.0	-0.1	.
C=CCc1cccc(CNc2nc3ccccc3n2CCC)c1O	19.4*	-3.2	-4.3	-2.2	1.6	11.0
OCCN(CCO)Cc1csc2ccccc12	-1.4	8.8	-6.6	-2.9	-0.3	.
CCC(=O)Nc1nnc(SCCOC)s1	58.1*	-5.1	2.1	4.8	0.0	-3.6
Cc1nc(NN)c2c3c(sc2n1)COC(C)(C)C3	26.6*	-2.7	4.5	2.1	2.1	3.1
Cc1ccccc1C(=O)/C=C1\NC(=O)CS1	17.3*	-2.8	-0.3	0.7	1.0	2.1
